The source of these data is ChEMBL document CHEMBL1155579, “Known and novel terpenes from Buddleja globosa displaying selective antifungal activity against dermatophytes” (2000).

A word on the MIC: it is the least concentration at which growth counts as inhibited.

In one test the test system is Epidermophyton floccosum. The experiment in a line: Antifungal activity against Epidermophyton floccosum after 24 hrs. Type of test: functional.
The test system of test [1] is Trichophyton interdigitale. The experiment in a line: Antifungal activity against Trichophyton interdigitale EL 5171 after 24 hrs. Type of test: functional.
A further test deals with Aspergillus niger. The experiment in a line: Antifungal activity against Aspergillus niger ATCC 16404 at 1000 ug/ml after 24 hrs. Type of test: functional, organism-based.
The next test relates to Saccharomyces cerevisiae. The experiment in a line: Antifungal activity against Saccharomyces cerevisiae NCIMB 080178 at 1000 ug/ml after 24 hrs. Type of test: functional, organism-based. In short, it runs like this: (§1)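 Agar dilution in 96-well plates. Samples in DMSO, made up with sterile water, 1:2 serially diluted over six steps, then mixed with an equal volume of molten double-strength Sabouraud dextrose agar (200 µL per well). Yeasts were grown on SDA at 30 °C for 24 h and harvested in PBS. 100 µL inoculum (10⁵ CFU) was added per well and incubated at 30 °C for 24 h. Miconazole was the positive control.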

For the next test, the system named is Candida albicans. The experiment in a line: Antifungal activity against Candida albicans ATCC 10234 at 1000 ug/ml after 24 hrs. Type of test: functional, organism-based. The gist of the method:
as §1

The subject of the next test is Penicillium chrysogenum. The experiment in a line: Antifungal activity against Penicillium notatum ATCC 11654 at 1000 ug/ml after 24 hrs. Type of test: functional, organism-based.
The test system of test [2] is Neoscytalidium dimidiatum. The experiment in a line: Antifungal activity against Scytalidium dimidiatum at 1000 ug/ml after 24 hrs. Type of test: functional, organism-based.
The subject of the next test is Trichophyton rubrum. The experiment in a line: Antifungal activity against Trichophyton rubrum after 24 hrs.
Test [3] concerns Scopulariopsis brevicaulis. The experiment in a line: Antifungal activity against Scopulariopsis brevicaulis at 1000 ug/ml after 24 hrs.

In brackets after ≈: the same amount, converted by molar mass. Activity calls are given as the source filed them. No cut-off for these calls is given here.

As to `CC(C)C1=CC=C2C(=C(O)C[C@H]3C(C)(C)CCC[C@]23C)C1=O` [BUDDLEJONE], the MIC (against Epidermophyton floccosum; in test [1]; with Trichophyton rubrum) was 2500 µM (≈ 751 µg/mL) each time. Also, the outcome (in the test with Aspergillus niger; with Saccharomyces cerevisiae; in the test on Candida albicans; in the test with Penicillium chrysogenum; in test [2]; in [3]) was inactive.

In the case of `CC(C)[C@]1(O)C(=O)C=C2[C@@]3(CC[C@H]4C(C)(C)CCC[C@]24C)[C@@H]2C(=O)[C@@](O)(C(C)C)[C@@H](C4=C2[C@@]2(C)CCCC(C)(C)[C@@H]2CC4)[C@H]31` [MAYTENONE], the MIC (against Epidermophyton floccosum; in test [1]; in the test with Trichophyton rubrum) was 625 µM (≈ 378 µg/mL) in each case. The result (with Aspergillus niger; in the test on Saccharomyces cerevisiae; in the test on Candida albicans; in the test on Penicillium chrysogenum; in test [2]; in test [3]) was inactive.

`C=C1CC/C=C(\C)C(=O)[C@H](O)[C@@H]2[C@@H]1CC2(C)C` [BUDDLEDIN B]: the MIC (against Epidermophyton floccosum; in test [1]; in the test on Trichophyton rubrum) was 51 µM (≈ 12 µg/mL) throughout. In addition, the outcome (with Aspergillus niger; with Saccharomyces cerevisiae; in the test on Candida albicans; with Penicillium chrysogenum; in [2]; in [3]) was inactive.

Regarding `CC(C)C1=CC=C2C(=CC[C@H]3C(C)(C)CCC[C@]23C)C1=O` [DEOXYBUDDLEJONE], the MIC (against Epidermophyton floccosum; in [1]; in the test with Trichophyton rubrum) was 2640 µM (≈ 751 µg/mL) each time. Besides, the outcome (in the test on Aspergillus niger; with Saccharomyces cerevisiae; with Candida albicans; in the test with Penicillium chrysogenum; in test [2]; in test [3]) was inactive.

With `Clc1ccc(COC(Cn2ccnc2)c2ccc(Cl)cc2Cl)c(Cl)c1` (centres undefined) [MICONAZOLE], the minimal inhibitory concentration (MIC) (against Epidermophyton floccosum; in [1]; with Trichophyton rubrum) was 5 µM (≈ 2.08 µg/mL) throughout. Also, the result (in the test on Aspergillus niger; in the test with Saccharomyces cerevisiae; in the test on Candida albicans; in the test on Penicillium chrysogenum; in test [2]; in test [3]) was inactive.

With `C=C1CC/C=C(\C)C(=O)[C@H](OC(C)=O)[C@@H]2[C@@H]1CC2(C)C` [BUDDLEDIN A], the MIC (in the test on Epidermophyton floccosum; in test [1]; in the test with Trichophyton rubrum) was 43 µM (≈ 11.9 µg/mL) in each case. The outcome (in the test on Aspergillus niger; in the test with Saccharomyces cerevisiae; with Candida albicans; in the test with Penicillium chrysogenum; in test [2]; in test [3]) was inactive.
